Measured values collected from several papers.
Protocols differ between the studies behind these lines.
Matrix: plasma

SMILES	host	route	dose	setting	endpoint	result
Cc1ncsc1-c1ccc([C@H](C)NC(=O)[C@@H]2C[C@@H](O)CN2C(=O)[C@@H](NC(=O)CCc2ccc(C#Cc3ccc(C(=O)NCCCn4cc(-c5ccc6c(c5)CCN6C(=O)Cc5cccc(OC(F)(F)F)c5)c5c(N)ncnc54)cc3)cn2)C(C)(C)C)cc1	male C57BL/6 mouse	intravenous	1 mg/kg	–	clearance	2.5 mL/min/kg
COc1cc(-c2cc(C(C)=O)n3ccccc23)c(OC)cc1Cn1ccnc1	male Sprague-Dawley rat	intravenous	5 mg/kg	–	Tmax	0.016 h
CCOC(=O)C1=C(CN2CCC[C@@H]2C(=O)Nc2ccc(B(O)O)cc2)NC(c2nccs2)=N[C@H]1c1ccc(F)cc1Br	CD-1 mouse	intravenous	2 mg/kg	–	C0	2160 ng/mL
O=C1CCC(N2Cc3cc(CO)c(F)cc3C2=O)C(=O)N1 (centres unmarked)	male CD-1 mouse	intravenous	1 mg/kg	–	C0	2190 ng/mL
C[C@H]1Oc2cc(cnc2N)-c2c(nn(C)c2C#N)CN(C)C(=O)c2ccc(F)cc21	male Sprague-Dawley rat	oral	10 mg/kg	single dose	Tmax	1.36 h
CN(C)C(=O)c1cc2cnc(Nc3ccc(-c4ccc5c(=O)cc(N6CCOCC6)oc5c4)cc3)nc2n1C1CCCC1.Cl	BALB/c mouse	oral	20 mg/kg	–	CL/F	43.3 mL/min/kg
C=CCn1c(=O)c2cnc(Nc3ccc(N4CCN(C)CC4)cc3)nc2n1-c1ccc2c(n1)[C@@](O)(CC)CC2	dog	oral	10 mg/kg	–	Cmax	2100 nM
Cc1ncsc1-c1ccc([C@H](CC(=O)N2CCN(c3ccc(C#Cc4ccc(C(=O)N5CCC(n6cc(-c7ccc8c(c7)CCN8C(=O)Cc7cccc(OC(F)(F)F)c7)c7c(N)ncnc76)CC5)cc4)cn3)CC2)NC(=O)[C@@H]2C[C@@H](O)CN2C(=O)[C@@H](NC(=O)C2(F)CC2)C(C)(C)C)cc1	male C57BL/6 mouse	intravenous	1 mg/kg	–	clearance	2.3 mL/min/kg
NCc1cc2c(cc1F)C(=O)N(C1CCC(=O)NC1=O)C2 (centres unmarked)	male CD-1 mouse	intravenous	1 mg/kg	–	C0	2000 ng/mL
OCc1ccc(-c2nn(Cc3ccccc3)c3ccccc23)o1	male CD-1 mouse	intravenous	5 mg/kg	–	C0	5100 ng/mL
COc1ccc(N(Cc2csc(-c3ccccc3)n2)C(=O)CCCCCC(=O)NO)cc1	female Sprague-Dawley rat	oral	30 mg/kg	–	Tmax	1 h
Cc1ccc(OCC(=O)N[C@@H](Cc2c[nH]c3ccccc23)C(=O)OC(C)C)cc1	male Sprague-Dawley mouse	oral	20 mg/kg	–	clearance	32.3 mL/min/kg
OCc1nc2ccc(NCc3ccc(C(F)(F)F)cc3)cc2[nH]1	male BALB/c mouse	intravenous	1 mg/kg	–	CL/F	61.7 mL/min/kg
NCc1ccc(-c2nn(Cc3ccccc3)c3ccccc23)o1	male CD-1 mouse	intravenous	5 mg/kg	–	C0	1520 ng/mL
